Measurements as given in ChEMBL document CHEMBL1122321, “Synthesis and transport applications of 3-aminobicyclo[3.2.1] octane-3-carboxylic acids” (1983).

Experiments:
Format in all cases: functional
Rattus norvegicus [1] = species: Rattus norvegicus; test: Inhibition of threonine (0.5*10e-4) uptake by rat Hepatoma cells(HTC) at the specified Conc of 2.5 mM expressed as nM/mg of protein/min
Procedure, shortened: (§1)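 HTC hepatoma monolayers were grown in Medium 199 (pH 7.4, 26 mM NaHCO₃, antibiotics, 5–8% FBS) under 5% CO₂/95% air and seeded 3–4 days before testing. A 1-min uptake ran in Krebs-Ringer phosphate (pH 7.4, 37 °C), then the cells were washed with ice-cold Na⁺-free choline medium. Cells were extracted with 5% TCA and counted by scintillation. Protein was measured by modified Lowry with SDS and a BSA standard.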

Rattus norvegicus [2] = species: Rattus norvegicus; test: Inhibition of threonine (0.5*10e-4) uptake by rat Hepatoma cells(HTC) at the specified Conc of 0.5 mM expressed as nM/mg of protein/min; procedure, shortened: as §1
Mus musculus [3] = test: Inhibition of MeAIB(10e-4) uptake by Ehrlich cell at the specified Conc of 2.5 mM expressed as mM/kg of cell water/min
Procedure, shortened: (§2)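 ¹⁴C-MeAIB uptake by Ehrlich ascites tumor cells propagated in Swiss white mice and washed in Na⁺-free media. Uptake ran for 1 min at 37 °C in 5% cell suspensions in Na⁺-containing Krebs-Ringer bicarbonate under 5% CO₂–O₂ (pH 7.4). Stopped by ice-cold dilution and centrifugation. ¹⁴C in the medium and in a sulfosalicylic acid cell extract was counted by liquid scintillation. Extracellular water was measured by sucrose.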

Mus musculus [4] = test: Inhibition of MeAIB(10e-4) uptake by Ehrlich cell at the specified Conc of 0.5 mM expressed as mM/kg of cell water/min; procedure, shortened: as §2
Mus musculus [5] = test: Inhibition of MeAIB(10e-4) uptake by Ehrlich cell at the specified Conc of 10 mM expressed as mM/kg of cell water/min; procedure, shortened: as §2
Mus musculus [6] = test: Inhibition of MeAIB(10e-4) uptake by Ehrlich cell at the specified Conc of 0.25 mM expressed as mM/kg of cell water/min; procedure, shortened: as §2
Rattus norvegicus [7] = species: Rattus norvegicus; test: Inhibition of threonine (0.5*10e-4) uptake by rat Hepatoma cells(HTC) at the specified Conc of 10 mM expressed as nM/mg of protein/min; procedure, shortened: as §1

| SMILES | Thr uptake (Rattus norvegicus [1]) | Thr uptake (Rattus norvegicus [2]) | MeAIB uptake (Mus musculus [3]) | MeAIB uptake (Mus musculus [4]) | MeAIB uptake (Mus musculus [5]) | MeAIB uptake (Mus musculus [6]) | Thr uptake (Rattus norvegicus [7]) |
| --- | --- | --- | --- | --- | --- | --- | --- |
| N[C@]1(C(=O)O)C[C@@H]2CC[C@@H](C2)C1 | 3.52 | 3.81 | 0.64 | 0.66 | 0.61 | 0.67 | 3.45 |
| CC(O)C(N)C(=O)O (stereo not drawn) | – | – | – | – | – | – | 0.12 |
